Laboratory results from PMC6800822 (Bioconjugate chemistry, 2019).
Square brackets hold non-standard residues; d marks the D form. Peptide text beside a SMILES is read from it. * marks the point of attachment. Acetyl(thymin-1-yl) = Cc1cn(CC(=O)*)c(=O)[nH]c1=O; NBD = O=[N+]([O-])c1ccc(*)c2nonc12

Legend:
[1] = test system: T98G cells; test: Cellular uptake and distribution by fluorescence imaging; type: cell-based
Method in brief: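 T98G cells incubated with the test peptide at 100 or 200 μM and imaged by confocal fluorescence microscopy after 2 h. Counterstains used: Hoechst 33342 for nuclei, fibrillarin immunofluorescence for nucleoli, and ER Tracker. Localisation to lysosomes was also assessed.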

[2] = CD spectra, secondary structure inferred by DichroWeb; type: physicochemical; settings: 200 μM
[3] = type: cell-based
[4] = test system: HeLa; test: Nucleolus targeting in HeLa cells; type: cell-based
[5] = test system: T98G cells; settings: 50 uM; cited from earlier work
[6] = test system: RNA extracted from T98G cells; test: Interaction with total RNA extracted from T98G cells in PBS buffer
[7] = test system: phospho-Ser139-H2AX (γH2AX); test: Immunofluorescence of γH2AX; type: cell-based; settings: T98G cells, 200 μM, 2 h
[8] = test system: MES-SA/Dx5; test: Nucleolus targeting in MES-SA/Dx5 cells; type: cell-based
[9] = test system: Saos-2; test: Nucleolus targeting in Saos-2 cells; type: cell-based

With `Cc1cn(CC(=O)N[C@H](Cc2ccccc2)C(=O)N[C@H](Cc2ccccc2)C(=O)N[C@H](CCCCN)C(=O)N[C@H](CCCCN)C(=O)N[C@H](Cc2ccccc2)C(=O)N[C@H](CCCCN)C(=O)N[C@H](CC(C)C)C(=O)N[C@H](CCCCN)C(=O)N[C@H](CC(C)C)C(=O)N[C@H](CCCCNc2ccc([N+](=O)[O-])c3nonc23)C(=O)O)c(=O)[nH]c1=O` [D-1] ({Acetyl(thymin-1-yl)}-[dF][dF][dK][dK][dF][dK][dL][dK][dL][dK](NBD)-OH; N-terminus and C-terminus assumed) the Cell entry ([1]; 100 μM, fluorescence imaging) was “hardly enters the cells”, the Cellular distribution ([1]; 200 μM, 2 h, fluorescence imaging) was “bright fluorescent puncta in cell nucleus” and the Lysosomal localisation ([1]; 200 μM, fluorescence imaging) was “only slightly localized in the lysosome”. For the same molecule, the “Cellular uptake at 4 °C” value ([1]; 4 °C, 1 h) was “hardly exhibit any fluorescence”, the unordered structures content [2] was 28% and the α-helix content [2] was 36%. For the same molecule, the β-sheet content [2] was 13%, the β-turns content [2] was 23% and the IC50 [3] was 86.2 µM. For the same molecule, the Nucleolus targeting [4] was “able to target nucleoli”, the “Effect on cells at low concentration” value [5] was “innocuous to the cells” and the “Interaction with RNA” value [6] was “form precipitates that resist ribonuclease”. The “γH2AX foci formation (DNA damage)” value [7] was “leads to γH2AX foci formation”, the Nucleolus targeting [8] was “able to target nucleoli” and the Nucleolus targeting [9] was “able to target nucleoli”.
